Screening results from PubChem BioAssay.
Compounds with a hit are over-represented: about 2% of the library has one in this group of screens.
FXN GAA850 act: activators of GAA850 frataxin (FXN) promoter | activation, % at 6 µM | hit rate 0.56% among 360,000 | HEK293 lucGAA850 FXN promoter luciferase reporter, 24 h; percent of 10 µM SAHA response | AID 540364;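 active means activation above the average of all compounds screened plus 3 SD, cutoff fixed separately per campaign, cut at about 7.5% in these data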
Myeloid diff 2: promotes myeloid progenitor differentiation | ER-HoxA9 myeloid progenitors, lysozyme-GFP differentiation, flow cytometry | calls only at 10 µM | hit rate 1% among 360,000 | AID 624256;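 active means normalized GFP-positive differentiation at or above the plate's own cutoff, the solvent-only control mean plus 3 SD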;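 further: cells exposed to compound for four days before flow analysis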
T cell modulator: modulates CD8 T cell binding to vesicles | hit rate 0.068% among 330,000 | response (vesicle binding), % at 7 µM | 2C CD8+ T cell-vesicle binding, flow cytometry; active compounds read low;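 active means response, share of CD8 T cells binding vesicles, and their 90th percentile fluorescence all below set limits, cut at about 80% in these data, passing the limit was not always enough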;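 further: values below 100% mean blocked vesicle binding to the CD8+ T cells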
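Assay system: 2C TCR transgenic mouse naive CD8+ T cells, MACS-purified | Read-out: CD8+ gate FL2 mean fluorescence as % of same-row positive control | Signal: High-throughput flow cytometry with anti-B7-1 and anti-CD8 staining | Timing: Binding step 1.5 h, 37 °C, antibody labelling 20 min, ice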
NR2E3 ag-1: agonists of human nuclear receptor NR2E3. Q9Y5X4. GST-NR2E3/biotin-RetCOR TR-FRET, 1536-well. inhibition of corepressor binding, % at 4.78 µM. hit rate 0.12% among 320,000. AID 2300;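 active means percent inhibition above the cutoff of mean plus 3 SD of all tested compounds, set per screening campaign, cut at about 20% in these data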
Target sequence (Q9Y5X4 whole entry, looked up): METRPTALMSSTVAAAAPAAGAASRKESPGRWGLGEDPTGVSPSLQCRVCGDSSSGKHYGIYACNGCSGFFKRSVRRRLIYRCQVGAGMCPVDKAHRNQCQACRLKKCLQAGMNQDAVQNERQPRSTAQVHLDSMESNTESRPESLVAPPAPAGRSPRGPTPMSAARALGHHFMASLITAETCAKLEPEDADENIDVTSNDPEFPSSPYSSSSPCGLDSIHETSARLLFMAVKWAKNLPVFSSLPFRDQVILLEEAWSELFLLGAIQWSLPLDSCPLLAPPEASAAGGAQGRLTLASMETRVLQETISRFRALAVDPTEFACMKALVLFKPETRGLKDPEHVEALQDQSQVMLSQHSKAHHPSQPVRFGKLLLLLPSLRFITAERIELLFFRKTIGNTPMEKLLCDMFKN
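System: GST-tagged NR2E3 plus biotinylated RetCOR corepressor; Buffer or medium: pH 7.5 Tris-based buffer; Probe or stimulus: RetCOR corepressor, biotinylated, 7 nM; Doses: compound at 4.8 µM, single dose; Schedule: 5 h incubation at 4 °C; Technique: time-resolved FRET; Evaluation: percent inhibition of TR-FRET ratio; Replication: one well per compound, singlicate testing.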
NR2E3 ag-2: activates human NR2E3 receptor. AID 602229. hit rate 0.35% among 360,000. inhibition of corepressor binding, % at 3.98 µM. CHO-S Gal4-NCOR/VP16-NR2E3 two-hybrid, luciferase;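 active means inhibition above the mean of all tested compounds plus 3 SD, cut at about 70% in these data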;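 further: higher means lower luciferase signal from less NR2E3 corepressor binding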
A number is an active result; 0 = inactive; - = no result shown; + = active, no number.

SMILES	FXN GAA850 act	Myeloid diff 2	T cell modulator	NR2E3 ag-1	NR2E3 ag-2
Cc1cccc(NC(=O)COc2cccc3c2CCN(Cc2ccccc2)C3=O)c1C	0	+	0	0	0
CC(C)N(C(=O)c1ccc(C(=O)Nc2ccc([N+](=O)[O-])cc2)cc1)C(C)C	0	0	0	0	0
Fc1cccc(Cc2c(-c3ccco3)nc3c4ccccc4ccn23)c1	-	0	-	-	0
Cc1ccc2[nH]c(C(=O)O)c(-c3ccccc3)c2c1	0	0	0	0	0
Cc1cc(C(=O)N/N=C/c2ccc([N+](=O)[O-])cc2)c2ccccc2n1	0	+	0	0	0
Cc1ccc(Nc2nc(N)c([N+](=O)[O-])c(N3CCC(C)CC3)n2)cc1C	0	0	0	0	0
CCOC(=O)CN1C(=O)S/C(=C/c2ccc3c(c2)n(C)c(=O)n3C)C1=O	0	0	0	0	0
CCC(=O)OCCn1c(Br)nc2c1c(=O)[nH]c(=O)n2C	0	0	0	0	0
CSc1ccc(CN2CCC2(C)C(=O)NC2CCN(Cc3ccccc3)CC2)cc1 (stereo not given)	0	0	-	-	0
Cc1ccc2[nH]c(C(=O)NN=C3CCCCC3)c(-c3ccccc3)c2c1	0	+	0	0	0
O=C(Nc1ccc(O)c(-c2nc3ccccc3o2)c1)C1(c2ccccc2)CCCC1	0	+	0	0	0
CCOc1ccccc1NC(=O)Nc1ccc2c(c1)CCC2	0	+	0	0	0
CCc1ccc(C2=NN(S(C)(=O)=O)C(c3cccs3)C2)cc1 (stereo not given)	0	+	0	0	0
CCN(C[C@H]1N[C@@](CC)(C(=O)OC)[C@H]2C(=O)N(C)C(=O)[C@@H]12)C(=O)Nc1ccc(Cl)cc1	0	0	0	-	0
Nc1c(C(=O)NCc2ccccc2)c2nc3ccccc3nc2n1-c1ccc2c(c1)OCO2	0	+	0	0	0
C[C@@H]1Cn2cnc(C(=O)N[C@@H](C)C(=O)OC(C)(C)C)c2C(=O)N1	0	0	-	-	0
O=C(O)CC(Cn1[nH]nnc1=S)c1ccccc1 (stereo not given)	0	+	0	0	0
OC[C@H]1O[C@@H](c2nc(-c3ccccc3Br)no2)[C@H](O)[C@@H](O)[C@H]1O	0	0	-	-	0
Cc1ccc(-n2nc3c([n+]2[O-])CCc2c-3no[n+]2[O-])cc1	0	+	0	0	0
Cc1nn(Cc2cccc(C(=O)Nc3ccn(Cc4ccccc4)n3)c2)c(C)c1[N+](=O)[O-]	0	+	0	0	0
CCCCCN1CC(=O)N2Cc3[nH]c4ccccc4c3C[C@H]2C1=O	0	0	0	0	0
CC(NC(=O)Cn1ccsc1=N)C12CC3CC(CC(C3)C1)C2 (stereo not given)	0	0	0	0	0
CCC(C)[C@H]1CNC(=O)C(=O)N1CCc1cccc2ccccc12 (stereo not given in full)	-	0	-	-	0
CN(C)C(=S)NC(=S)Nc1ccc2ccccc2c1	16.8	-	-	-	0
CCOC(=O)c1c(NC(=O)CSc2nnc(-c3ccccc3)o2)sc(C(C)=O)c1C	0	0	0	0	0
SMILES	FXN GAA850 act	Myeloid diff 2	T cell modulator	NR2E3 ag-1	NR2E3 ag-2
CC1=NNC(=O)C1CC(=O)N/N=C/C(Br)=C/c1ccccc1 (stereo not given)	0	0	0	0	0
Cc1cccc(NC(=O)CN2CCN(C(=O)c3cc(C4CC4)nn3-c3ccccc3)CC2)c1C	0	+	-	-	0
Cc1ccc(Cl)cc1N1CCN(S(=O)(=O)c2ccc3c(c2)CC(=O)N3C)CC1	0	0	0	0	0
COc1cc(C(=O)N=c2sc3c(C)ccc(OC)c3n2C)cc(OC)c1OC	0	0	0	0	0
Cc1cc(C)c(-c2nc3ccccc3s2)[nH]1	0	+	0	0	0
CCN(CC(=O)NC1CCS(=O)(=O)C1)Cc1nc2c(Br)cc(Br)cc2c(=O)[nH]1 (stereo not given)	0	0	0	0	0
CN(c1ccccc1C(=O)Nc1ccc(CC#N)cc1)S(=O)(=O)c1ccccc1	0	-	0	0	0
CCN1CCc2c(OCC(=O)Nc3cccc(C)c3C)cccc2C1=O	-	-	66.6	0	-
CC(=O)/C(N=Nc1cc(C)ccc1O)=C(\C)O	0	+	0	0	0
COc1c(C(=O)Nc2ccccc2N2CCOCC2)cc2ccccc2c1Br	0	0	0	0	0
CC(=O)c1ccc(NC(=O)COC(=O)CCc2ccc(S(=O)(=O)N3CCOCC3)cc2)cc1	0	0	0	0	0
Cc1ccc(NS(=O)(=O)c2ccc(NC(=O)CSc3ccc(Cl)cc3)cc2)c(C)c1	0	0	0	0	0
CCOc1cccc(C(=O)N(Cc2ccco2)C2CCS(=O)(=O)C2)c1 (stereo not given)	0	0	0	0	0
C[C@]12CCC(=O)CC1=CCC1C3CC=C(C#N)[C@@]3(C)CC[C@@]12O (stereo not given in full)	0	+	0	0	0
COc1ccc(Cn2nnnc2CN2CCc3ccccc3C2)cc1	0	0	0	0	0
Cc1nc(Nc2ccc(S(=O)(=O)N3CCCCC3C)cc2)c2nnn(Cc3ccccc3)c2n1 (stereo not given)	0	+	0	0	0
COc1cc(Cl)ccc1OCc1cc(C(=O)N2CCN(C3CCCCC3)CC2)no1	0	0	-	-	0
CCCC(C)(C)C(=O)N1CCC1(C)C(=O)Nc1cccc2ccccc12 (stereo not given)	0	0	-	-	0
O=C(CSc1nnnn1-c1ccc(Cl)cc1)NC1CCS(=O)(=O)C1 (stereo not given)	0	0	0	-	0
Cc1ccc(C(=O)N2CCN(c3ccc(NC(=S)NC(=O)Cc4ccccc4)cc3)CC2)cc1	0	0	0	0	72.0
CCOC(=O)c1ccc(S(=O)(=O)N2CCC(C(=O)O)CC2)cc1	0	+	0	0	0
O=C1CCCCCC[C@@H](O)[C@H](O)C[C@H](c2ccccc2)O1	-	0	-	-	0
COc1cc(/C=C2/CC/C(=C/c3ccc(O)c(OC)c3)C2=O)ccc1O	0	+	0	0	0
CN(C)CCN(C(=O)c1cccc(Cl)c1)c1nc2c(Cl)cccc2s1	0	0	0	0	0
Cc1nc(S/C(=C/c2ccc(-c3cccc(Cl)c3)o2)C(=O)O)n[nH]1	0	+	0	0	0
COc1ccccc1N1CCN(C(=O)c2ccc(Cl)c(S(=O)(=O)NCc3ccco3)c2)CC1	0	+	0	0	0
CCOC(=O)c1ccc(N2Cc3ccccc3C2=NC(=O)c2cccc([N+](=O)[O-])c2)cc1	7.8	0	0	0	0
